{"data": "Measurements collected from several papers", "cell line": "SK-OV-3", "note": "Each line is one published result; the experiments were not run side by side."}
{"SMILES": "CCN1CCN(Cc2ccc(Nc3ncc(F)c(-c4cc(F)c5nc(C)n(C(C)C)c5c4)n3)nc2)CC1", "read-out": "cell growth or viability", "technique": "CCK-8", "endpoint": "IC50", "value": "1.62 µM"}
{"SMILES": "COc1ccc(C(=O)/C=C/c2cccc3ccccc23)cc1S(N)(=O)=O", "read-out": "cell growth or viability", "technique": "SRB", "time": "48 h", "endpoint": "GI50", "value": "3.7 µM"}
{"SMILES": "O=C(c1cc(Cc2n[nH]c(=O)c3ccccc23)ccc1F)N1CCN(C(=O)C2CC2)CC1", "read-out": "colony formation", "endpoint": "IC50", "value": "2.63 µM"}
{"SMILES": "COc1cc(CNC(=O)CCCC/C=C/C(C)C)ccc1OCc1cn(-c2ccc(C(F)(F)F)cc2)nn1", "read-out": "cell growth or viability", "technique": "SRB", "endpoint": "IC50", "value": "10.6 µM"}
{"SMILES": "Cc1ccc(-c2ccc(O)cc2)c(C(=C2C=CC(=O)C=C2)c2ccc(O)cc2)c1C#Cc1ccc(O)cc1", "read-out": "cell growth or viability", "technique": "MTT", "time": "48 h", "endpoint": "IC50", "value": "18.6 µM"}
{"SMILES": "COc1ccc(C(=O)/C=C/c2ccc3ccccc3c2)cc1S(N)(=O)=O", "read-out": "cell growth or viability", "technique": "SRB", "concentration": "10 µM", "endpoint": "inhibition", "value": "77%"}
{"SMILES": "COc1cccc2c1C(=O)c1c(O)c3c(c(O)c1C2=O)C[C@@](O)(C(=O)CO)C[C@@H]3O[C@H]1C[C@H](N)[C@H](O)[C@H](C)O1", "read-out": "cell growth or viability", "technique": "SRB", "endpoint": "IC50", "value": "25.8 µM"}
{"SMILES": "CC(C)C[C@H](NC(=O)[C@H](Cc1ccccc1)NC(=O)c1cnccn1)B(O)O", "read-out": "cell growth or viability", "technique": "ATP luminescence", "endpoint": "IC50", "value": "0.025 µM"}
{"SMILES": "CC(=O)OC[C@H]1O[C@@H]([S-])[C@H](OC(C)=O)[C@@H](OC(C)=O)[C@@H]1OC(C)=O.CCP(CC)CC.[Au+]", "read-out": "cell growth or viability", "technique": "resazurin", "endpoint": "IC50", "value": "2.67 µM"}
{"SMILES": "COc1ccc(C(=O)/C=C/c2c(F)cccc2Cl)cc1S(N)(=O)=O", "read-out": "cell growth or viability", "technique": "SRB", "concentration": "10 µM", "endpoint": "inhibition", "value": "73%"}
{"SMILES": "COc1ccc(-c2ccc(-c3ccc(C(=N)N)nc3)s2)cc1", "read-out": "cell growth or viability", "technique": "SRB", "endpoint": "GI50", "value": "1.7 µM"}
{"SMILES": "C[C@]12CC[C@@H]3c4ccc(O)cc4CC[C@H]3[C@@H]1CC[C@@H]2O", "read-out": "cell growth or viability", "technique": "ATP luminescence", "time": "72 h", "endpoint": "EC50", "value": "18.1 µM"}
{"SMILES": "COc1ccc(C(=O)/C=C/c2ccc(Cl)c(Cl)c2)cc1S(N)(=O)=O", "read-out": "cell growth or viability", "technique": "SRB", "concentration": "10 µM", "endpoint": "inhibition", "value": "48%"}
{"SMILES": "S=C([S][Au-][P+](CCCCCC[P+]([Au-][S]C(=S)n1cccn1)(c1ccccc1)c1ccccc1)(c1ccccc1)c1ccccc1)n1cccn1", "read-out": "cell growth or viability", "endpoint": "GI50", "value": "2.06 µM"}
{"SMILES": "COc1ccc(C(=O)/C=C/c2ccccc2Br)cc1S(N)(=O)=O", "read-out": "cell growth or viability", "technique": "SRB", "time": "48 h", "endpoint": "GI50", "value": "12.9 µM"}
{"SMILES": "OCc1ccc2c(c1C#Cc1ccc(O)cc1)C(c1ccc(O)cc1)(c1ccc(O)cc1)c1cc(O)ccc1-2", "read-out": "cell growth or viability", "technique": "MTT", "time": "48 h", "endpoint": "IC50", "value": "> 50 µM"}
{"SMILES": "COc1ccc(C(=O)/C=C/c2cccc(Br)c2)cc1S(N)(=O)=O", "read-out": "cell growth or viability", "technique": "SRB", "time": "48 h", "endpoint": "GI50", "value": "4.1 µM"}
{"SMILES": "NC(=O)c1cccc2cn(-c3ccc([C@@H]4CCCNC4)cc3)nc12", "read-out": "colony formation", "endpoint": "IC50", "value": "5.34 µM"}
